Source: ChEMBL document CHEMBL4425111, “Optically Pure, Structural, and Fluorescent Analogues of a Dimeric Y4 Receptor Agonist Derived by an Olefin Metathesis Approach” (J Med Chem, 2016)

How the values were obtained:
[1] = biological target: T1, Neuropeptide Y receptor type 4 (Homo sapiens, UniProt P50391); test: Agonist activity at GFP-tagged neuropeptide Y4R (unknown origin) expressed in HEK293T cells assessed as beta-arrestin2 recruitment measured after 60 mins by H33342 staining-based imaging method; type: cell-based
T1 sequence (P50391 whole entry): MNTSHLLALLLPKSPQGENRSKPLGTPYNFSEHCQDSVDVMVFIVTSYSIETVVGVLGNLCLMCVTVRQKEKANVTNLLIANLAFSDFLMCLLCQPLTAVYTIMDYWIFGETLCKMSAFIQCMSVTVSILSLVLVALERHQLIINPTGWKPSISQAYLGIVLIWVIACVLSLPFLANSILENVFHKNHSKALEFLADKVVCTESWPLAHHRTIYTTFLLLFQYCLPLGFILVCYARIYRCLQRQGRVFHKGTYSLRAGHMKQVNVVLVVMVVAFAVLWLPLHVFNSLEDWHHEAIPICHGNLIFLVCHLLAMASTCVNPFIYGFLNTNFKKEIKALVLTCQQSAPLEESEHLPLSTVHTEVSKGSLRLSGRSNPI

[2] = biological target: T1, Neuropeptide Y receptor type 4; test: Agonist activity at GFP-tagged neuropeptide Y4R (unknown origin) expressed in HEK293T cells assessed as beta-arrestin2 recruitment measured after 60 mins by H33342 staining-based imaging method relative to PP; type: cell-based
Summary of the method: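 Y4R–β-arrestin2 BiFC cell lines were seeded on poly-D-lysine plates and tested 24 h later. Ligands (10^-10–10^-6 M, duplicate wells) were applied in HBSS/0.1% BSA for 60 min at 37°C. Cells were fixed with 3% paraformaldehyde (10 min, 21°C) and nuclei stained with H33342. Confocal images were taken at 405/488 nm, and internal YFP granules ≥3 µm were counted against vehicle or 100 nM PP thresholds.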

[3] = biological target: T1, Neuropeptide Y receptor type 4; test: Displacement of [Lys2(sCy5),Arg4]-BVD-15 from C-terminal GFP-tagged neuropeptide Y4R (unknown origin) expressed in human 293TR cells measured after 30 mins by fluorescence analysis; type: cell-based
[4] = biological target: T1, Neuropeptide Y receptor type 4; test: Agonist activity at GFP-tagged neuropeptide Y4R (unknown origin) expressed in HEK293T cells assessed as beta-arrestin2 recruitment at 1 uM measured after 60 mins by H33342 staining-based imaging method relative to PP; type: cell-based
Summary of the method: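 Y4R–β-arrestin2 BiFC cells were stimulated in HBSS/0.1% BSA for 60 min at 37°C, then fixed with 3% paraformaldehyde and stained with H33342. Complemented YFP was imaged by confocal platereader and quantified by granularity analysis with vehicle or 100 nM PP controls. Where agonist activity was not significant, the response at 1 µM peptide was reported.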

Homo sapiens = organism: Homo sapiens; test: Selectivity ratio of IC50 for GFP-tagged neuropeptide Y1R (unknown origin) expressed in HEK293T cells to IC50 for C-terminal GFP-tagged neuropeptide Y4R (unknown origin) expressed in human 293TR cells; type: cell-based
Summary of the method: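 Whole-cell competition binding used tetracycline-induced 293TR cells expressing Y1-GFP or Y4-GFP. Cells were exposed to competitor for 2 min, then to sCy5-labelled tracer (10 nM for Y1R, 100 nM for Y4R) for 30 min at 37°C.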

[5] = Cellular uptake in human 293T-rex cells expressing C-terminal GFP-tagged neuropeptide Y4R measured after 30 mins by fluorescence analysis; type: ADME, cell-based; settings: hek-293t, 0.5 h
Summary of the method: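 293TR Y4-GFP cells, induced with 1 µg/ml tetracycline for 18–21 h, were incubated with sCy5-labelled peptide for 30 min at 37°C in HBSS/0.1% BSA with H33342. Controls were uninduced cells and 1 µM PP competition. Surface and intracellular sCy5 fluorescence was imaged by confocal platereader.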

Row | EC50 ([1]; read-out: pEC50 (converted)) | Rmax [2] | IC50 ([3]; read-out: pIC50 (converted)) | Rmax [4] | EC50 ([1]; read-out: EC50) | IC50 ([3]; read-out: IC50) | Drug uptake [5] | SMILES | Ratio IC50 (Homo sapiens)
1 | 38 nM | 61% | 24 nM |  |  |  |  | CC(C)C[C@H](NC(=O)[C@H](CCCNC(=N)N)NC(=O)[C@H](Cc1ccc(O)cc1)NC(=O)[C@H](N)C/C=C\C[C@@H](N)C(=O)N[C@@H](Cc1ccc(O)cc1)C(=O)N[C@@H](CCCNC(=N)N)C(=O)N[C@@H](CC(C)C)C(=O)N[C@@H](CCCNC(=N)N)C(=O)N[C@@H](Cc1ccc(O)cc1)C(N)=O)C(=O)N[C@@H](CCCNC(=N)N)C(=O)N[C@@H](Cc1ccc(O)cc1)C(N)=O | 
2 |  |  | 70.8 nM | 15.9% |  |  |  | CCN(CC)c1ccc2c(-c3ccccc3C(=O)N3CCN(C(=O)CCC(=O)N[C@@H](CCCC[C@H](N)C(=O)N[C@@H](Cc4ccc(O)cc4)C(=O)N[C@@H](CCCNC(=N)N)C(=O)N[C@@H](CC(C)C)C(=O)N[C@@H](CCCNC(=N)N)C(=O)N[C@@H](Cc4ccc(O)cc4)C(N)=O)C(=O)N[C@@H](Cc4ccc(O)cc4)C(=O)N[C@@H](CCCNC(=N)N)C(=O)N[C@@H](CC(C)C)C(=O)N[C@@H](CCCNC(=N)N)C(=O)N[C@@H](Cc4ccc(O)cc4)C(N)=O)CC3)c3ccc(=[N+](CC)CC)cc-3oc2c1 | 
3 |  |  | 617 nM | 11.3% |  |  |  | COC(=O)[C@H](Cc1ccc(O)cc1)NC(=O)[C@H](CCCNC(=N)N)NC(=O)[C@H](CC(C)C)NC(=O)[C@H](CCCNC(=N)N)NC(=O)[C@H](Cc1ccc(O)cc1)NC(=O)[C@@H](N)CCCC[C@H](N)C(=O)N[C@@H](Cc1ccc(O)cc1)C(=O)N[C@@H](CCCNC(=N)N)C(=O)N[C@@H](CC(C)C)C(=O)N[C@@H](CCCNC(=N)N)C(=O)N[C@@H](Cc1ccc(O)cc1)C(=O)OC | 0.38
4 |  | 61.5% |  |  | 4.6 nM | 12.7 nM |  | CC(C)C[C@H](NC(=O)[C@H](CCCNC(=N)N)NC(=O)[C@H](Cc1ccc(O)cc1)NC(=O)[C@H](N)CCCC[C@@H](N)C(=O)N[C@@H](Cc1ccc(O)cc1)C(=O)N[C@@H](CCCNC(=N)N)C(=O)N[C@@H](CC(C)C)C(=O)N[C@@H](CCCNC(=N)N)C(=O)N[C@@H](Cc1ccc(O)cc1)C(N)=O)C(=O)N[C@@H](CCCNC(=N)N)C(=O)N[C@@H](Cc1ccc(O)cc1)C(N)=O | 30
5 | 95.5 nM | 56.6% |  |  |  |  | Dose-dependent effect | CCN1\C(=C/C=C/C=C/C2=[N+](CCCCCC(=O)N[C@@H](CCCC[C@H](N)C(=O)N[C@@H](Cc3ccc(O)cc3)C(=O)N[C@@H](CCCNC(=N)N)C(=O)N[C@@H](CC(C)C)C(=O)N[C@@H](CCCNC(=N)N)C(=O)N[C@@H](Cc3ccc(O)cc3)C(N)=O)C(=O)N[C@@H](Cc3ccc(O)cc3)C(=O)N[C@@H](CCCNC(=N)N)C(=O)N[C@@H](CC(C)C)C(=O)N[C@@H](CCCNC(=N)N)C(=O)N[C@@H](Cc3ccc(O)cc3)C(N)=O)c3ccc(S(=O)(=O)O)cc3C2(C)C)C(C)(C)c2cc(S(=O)(=O)[O-])ccc21 | 
6 | > 316 nM | 49.1% | 93.3 nM |  |  |  |  | COC(=O)[C@H](Cc1ccc(O)cc1)NC(=O)[C@H](CCCNC(=N)N)NC(=O)[C@H](CC(C)C)NC(=O)[C@H](CCCNC(=N)N)NC(=O)[C@H](Cc1ccc(O)cc1)NC(=O)[C@@H](N)CCCC[C@H](N)C(=O)N[C@@H](Cc1ccc(O)cc1)C(=O)N[C@@H](CCCNC(=N)N)C(=O)N[C@@H](CC(C)C)C(=O)N[C@@H](CCCNC(=N)N)C(=O)N[C@@H](Cc1ccc(O)cc1)C(N)=O | 
7 | 33.1 nM | 65.6% |  |  |  |  | Dose-dependent effect | CCN1\C(=C/C=C/C=C/C2=[N+](CCCCCC(=O)N[C@H](CCCC[C@@H](N)C(=O)N[C@@H](Cc3ccc(O)cc3)C(=O)N[C@@H](CCCNC(=N)N)C(=O)N[C@@H](CC(C)C)C(=O)N[C@@H](CCCNC(=N)N)C(=O)N[C@@H](Cc3ccc(O)cc3)C(N)=O)C(=O)N[C@@H](Cc3ccc(O)cc3)C(=O)N[C@@H](CCCNC(=N)N)C(=O)N[C@@H](CC(C)C)C(=O)N[C@@H](CCCNC(=N)N)C(=O)N[C@@H](Cc3ccc(O)cc3)C(N)=O)c3ccc(S(=O)(=O)O)cc3C2(C)C)C(C)(C)c2cc(S(=O)(=O)[O-])ccc21 | 
8 | 5.5 nM | 29.2% | 69.2 nM |  |  |  |  | CCN(CC)c1ccc2c(-c3ccccc3C(=O)N3CCN(C(=O)CCC(=O)N[C@@H](C/C=C\C[C@H](N)C(=O)N[C@@H](Cc4ccc(O)cc4)C(=O)N[C@@H](CCCNC(=N)N)C(=O)N[C@@H](CC(C)C)C(=O)N[C@@H](CCCNC(=N)N)C(=O)N[C@@H](Cc4ccc(O)cc4)C(N)=O)C(=O)N[C@@H](Cc4ccc(O)cc4)C(=O)N[C@@H](CCCNC(=N)N)C(=O)N[C@@H](CC(C)C)C(=O)N[C@@H](CCCNC(=N)N)C(=O)N[C@@H](Cc4ccc(O)cc4)C(N)=O)CC3)c3ccc(=[N+](CC)CC)cc-3oc2c1 | 
9 | 3.72 nM | 39.3% | 70.8 nM |  |  |  |  | CCN(CC)c1ccc2c(-c3ccccc3C(=O)N3CCN(C(=O)CCC(=O)N[C@H](C/C=C\C[C@@H](N)C(=O)N[C@@H](Cc4ccc(O)cc4)C(=O)N[C@@H](CCCNC(=N)N)C(=O)N[C@@H](CC(C)C)C(=O)N[C@@H](CCCNC(=N)N)C(=O)N[C@@H](Cc4ccc(O)cc4)C(N)=O)C(=O)N[C@@H](Cc4ccc(O)cc4)C(=O)N[C@@H](CCCNC(=N)N)C(=O)N[C@@H](CC(C)C)C(=O)N[C@@H](CCCNC(=N)N)C(=O)N[C@@H](Cc4ccc(O)cc4)C(N)=O)CC3)c3ccc(=[N+](CC)CC)cc-3oc2c1 | 
10 | 30.2 nM | 44.5% | 132 nM |  |  |  |  | CC(C)C[C@H](NC(=O)[C@H](CCCNC(=N)N)NC(=O)[C@H](Cc1ccc(O)cc1)NC(=O)[C@@H](N)C/C=C\C[C@H](N)C(=O)N[C@@H](Cc1ccc(O)cc1)C(=O)N[C@@H](CCCNC(=N)N)C(=O)N[C@@H](CC(C)C)C(=O)N[C@@H](CCCNC(=N)N)C(=O)N[C@@H](Cc1ccc(O)cc1)C(N)=O)C(=O)N[C@@H](CCCNC(=N)N)C(=O)N[C@@H](Cc1ccc(O)cc1)C(N)=O | 3.7
11 | 83.2 nM | 57.1% | 69.2 nM |  |  |  |  | CC(C)C[C@H](NC(=O)[C@H](CCCNC(=N)N)NC(=O)[C@H](Cc1ccc(O)cc1)NC(=O)[C@@H](N)CCCC[C@H](N)C(=O)N[C@@H](Cc1ccc(O)cc1)C(=O)N[C@@H](CCCNC(=N)N)C(=O)N[C@@H](CC(C)C)C(=O)N[C@@H](CCCNC(=N)N)C(=O)N[C@@H](Cc1ccc(O)cc1)C(N)=O)C(=O)N[C@@H](CCCNC(=N)N)C(=O)N[C@@H](Cc1ccc(O)cc1)C(N)=O | 
